For 18 molecules, outcome and inhibition results are on record in PubChem BioAssay AID492951 (Molecular Libraries Program, Specialized Chemistry Center, …, 2010).

A number with no mark means an inactive call. The source made the active and inactive calls.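 How the source made its calls: active means inhibition above 10%; inactive means the rest.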

Sequence of Hexokinase-4 (Homo sapiens) (P35557 whole entry, looked up): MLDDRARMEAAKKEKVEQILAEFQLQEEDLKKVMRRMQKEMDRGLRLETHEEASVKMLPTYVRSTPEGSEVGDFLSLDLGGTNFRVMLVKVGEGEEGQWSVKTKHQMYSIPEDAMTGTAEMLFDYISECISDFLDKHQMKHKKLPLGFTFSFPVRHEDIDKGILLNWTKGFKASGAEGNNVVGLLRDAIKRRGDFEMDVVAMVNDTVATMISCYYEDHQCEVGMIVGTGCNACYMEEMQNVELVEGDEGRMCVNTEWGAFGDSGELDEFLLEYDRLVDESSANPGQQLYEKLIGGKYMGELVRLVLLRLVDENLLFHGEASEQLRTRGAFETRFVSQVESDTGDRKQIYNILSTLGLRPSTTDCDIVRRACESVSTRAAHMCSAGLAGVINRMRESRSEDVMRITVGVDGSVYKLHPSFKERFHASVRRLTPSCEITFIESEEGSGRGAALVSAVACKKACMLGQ

The target of the experiment is Hexokinase-4 (Homo sapiens) (UniProt P35557). Description: hGlck enzyme activity off-target inhibitors – biochemical, recombinant hGlck, counter-screen for TbHK1 inhibitor project (AID 492951). As to conditions: G6PDH-coupled NADH absorbance 340 nm, at 10 µM; active compounds read high. Put shortly:
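Material: Recombinant human glucokinase, G6PDH-coupled | Medium: TEA buffer pH 7.9 with 3.3 mM MgCl2, 0.75 mM NAD+ | Also added: 20 mM glucose as reaction starter, plus 1 mM ATP | Compound dosing: One dose, 10 µM final | Schedule: 10 min preincubation at room temperature | Measured by: A340 of NADH | Repeats: Three replicates per compound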
Background: A counterscreen serves to expose hits that act by an unwanted route or on another target.
For the molecule `COc1ccc(NC(=O)Cn2sc3ccccc3c2=O)cc1`, the result was inactive.

`CN(Cc1ccccc1)C(=O)Cn1sc2ccccc2c1=O`: the inhibition (usually the change of the read-out against control, counted positive when it falls) is 30.6% (active). As for `CCOc1ccc(C(=O)Nc2cc(Cl)ccc2C(=O)O)cc1`, the inhibition is 9.4%. On to `O=C(O)c1ccc(Cl)cc1NC(=O)N1CCOCC1`, for which the result was inactive.

Take `COC(=O)c1cc(Cl)ccc1NC(=O)c1ccc(OC)cc1`: the result was inactive. `COc1ccc(C(=O)NCC(=O)O)cc1`: the inhibition was 20.5% (active). For `O=c1c2c(Br)cccc2sn1-c1ccccc1`, the inhibition was 12.5% (active). Turning to `COC(=O)c1ccc(Cl)cc1NC(=O)c1ccc(Cl)cc1`, the outcome was inactive. Consider `COc1ccc(NC(=O)c2ccccc2SCc2ccccc2)cc1`, for which the inhibition was 41.2% (active). For `O=C(Nc1cc(Cl)ccc1C(=O)O)c1ccc2c(c1)OCO2`, the outcome was inactive.

In the case of `O=C(Cn1sc2ccccc2c1=O)N1CCCCC1`, the outcome was inactive. Consider `O=C(Cn1sc2ccccc2c1=O)Nc1cccc(I)c1`, for which the outcome was inactive.

For `CCc1ccc(C(=O)Nc2cc(Cl)ccc2C(=O)OC)cc1`, the inhibition is 14.5% (active). With `CC(C)(C)c1ccc(C(=O)Nc2cc(Cl)c(F)cc2C(=O)O)cc1`, the outcome was inactive. Still for that read-out and setting: the value for `COc1ccc(C(=O)Nc2cc(F)cc(F)c2O)cc1` was “inactive”.

Regarding `O=C(Cn1sc2ccccc2c1=O)Nc1ccc(Br)cc1`, the inhibition was 33.8% (active).

For the molecule `N#Cc1ccc(NC(=O)Cn2sc3ccccc3c2=O)cc1`, the outcome was inactive. Take `Cc1cc(C(C#N)c2ccc(Cl)cc2)c(Cl)cc1NC(=O)c1cc(I)cc(I)c1O` (stereo not drawn): the inhibition is 24.3% (active).
